Experimental findings from ChEMBL document CHEMBL4002581, “Versiquinazolines A-K, Fumiquinazoline-Type Alkaloids from the Gorgonian-Derived Fungus Aspergillus versicolor LZD-14-1” (J Nat Prod, 2016) are described below.

Bounds are passed on as bounds.

One test deals with A2780. The test is described as follows: Cytotoxicity against human A2780 cells by MTT assay. It is filed as functional, cell-based. Summed up:
(§1)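 Tetrazolium-based colorimetric (MTT) read-out of tumour-cell viability, run on A549 and A2780 lines.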
For orientation: Tetrazolium assays rely on reduction of a dye to a coloured formazan, in cell work by metabolically active cells.

The test system of the next test is A549. The test is described as follows: Cytotoxicity against human A549 cells by MTT assay. It counts as functional, cell-based. Summed up:
as §1

The species named for the next test is Homo sapiens. The test is described as follows: Inhibition of thioredoxin reductase (unknown origin) at 50 uM measured after 5 mins by DTNB reduction assay relative to control. The procedure, abridged:
(§2)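 TrxR inhibition was screened at 50 μM as % inhibition, and IC50 values are reported in μM. Curcumin was run as positive control. The procedure follows a previously described method.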

Test [1] is described as follows: Inhibition of thioredoxin reductase (unknown origin) measured after 5 mins by DTNB reduction assay. More on the design: species or system Homo sapiens. Summed up: as §2

One may read the IC50 as the concentration that gives 50% inhibition. A higher IC50 goes with lower potency. In general, inhibition refers to the relative decrease from the control value, in per cent.

Turning to `O=C1NCc2nc3ccccc3c(=O)n2[C@H]1C[C@]1(O)c2ccccc2N2C(=O)C3(CC3)N[C@H]21`, the IC50 in the test on A2780 and in the test with A549 was above 50 µM each time. In the test listed under Homo sapiens, this compound returned an inhibition of 28%.

In the case of `C=CC(C)(C)[C@@]12C=C(OC)C(=O)N3[C@@H](C)C(=O)N[C@]31N(OC)c1ccccc12`, the IC50 with A2780 and with A549 was above 50 µM in each case. Besides, the inhibition in the test listed under Homo sapiens is 13%.

On to `C=CC(C)(C)[C@@]12C=C(OC)C(=O)N3[C@@H](C)C(=O)N[C@]31N(O)c1ccccc12`, for which the 50% inhibitory concentration (IC50) is above 50 µM in the test on A2780, above 50 µM with A549 and 13 µM in test [1]. The inhibition in the test filed under Homo sapiens stood at 76%.

Take `CC[C@H](C)[C@H]1C(=O)N2c3ccccc3[C@@]3(O)C[C@H]4C(=O)N[C@H](c5nc6ccccc6c(=O)n54)N1[C@H]23`: the half-inhibitory concentration (IC50) in the test with A2780 and in the test with A549 was above 50 µM each time. Moreover, the inhibition in the test filed under Homo sapiens was determined as 43%.

For `O=C1NCc2nc3c(O)cccc3c(=O)n2[C@H]1Cc1c[nH]c2ccccc12`, the IC50 in the test on A2780 and in the test on A549 was above 50 µM in each case. In the test listed under Homo sapiens, this compound came in with an inhibition of 55%.

Regarding `COC(=O)[C@@H]1C[C@]2(O)c3ccccc3N3C(=O)C4(CC4)N([C@@H](OC)c4nc5ccccc5c(=O)n41)[C@H]32`, the IC50 in the test with A2780 was above 50 µM; with A549 it was above 50 µM; in test [1], 13 µM. In the test listed under Homo sapiens, this compound showed an inhibition of 83%.

Turning to `C[C@@H]1N[C@@H]2N(C1=O)c1ccccc1[C@@]2(O)C[C@H]1C(=O)NCc2nc3ccccc3c(=O)n21`, the IC50 with A2780 and with A549 was above 50 µM in each case. The compound further registered an inhibition in the test filed under Homo sapiens of 27%.

As to `CC[C@H](C)[C@@H]1C(=O)N2c3ccccc3[C@@]3(O)C[C@H](n4cnc5ccccc5c4=O)C(=O)N1[C@@H]23`, the IC50 in the test with A2780 and in the test with A549 was above 50 µM each time. This compound showed an inhibition in the test listed under Homo sapiens of 62%.

In turn, `COc1cc(/C=C/C(=O)CC(=O)/C=C/c2ccc(O)c(OC)c2)ccc1O` registered an inhibition in the test filed under Homo sapiens of 25%.

On to `C[C@H]1C(=O)N2c3ccccc3[C@@]3(O)C[C@H]4C(=O)N[C@H](c5nc6ccccc6c(=O)n54)N1[C@H]23`, for which the IC50 in the test on A2780 and with A549 was above 50 µM each time. The compound also registered an inhibition in the test filed under Homo sapiens of 38%.

As for `C[C@H]1C(=O)N2c3ccccc3[C@@]34C[C@H]5C(=O)N(CN1[C@H]23)[C@@H](O4)c1nc2ccccc2c(=O)n15`, the IC50 was above 50 µM with A2780, above 50 µM in the test on A549 and 20 µM in test [1]. Also, the inhibition in the test filed under Homo sapiens was found to be 64%.

`O=C1N[C@@H]2c3nc4ccccc4c(=O)n3[C@H]1C[C@]1(O)c3ccccc3N3C(=O)C4(CC4)N2[C@H]31`: the IC50 in the test on A2780 and in the test with A549 was above 50 µM in each case. The same compound showed an inhibition in the test listed under Homo sapiens of 17%.

`O=C1NCc2nc3ccccc3c(=O)n2[C@H]1C[C@@]12OCN3[C@@H]1N(C(=O)C31CC1)c1ccccc12`: the IC50 in the test with A2780 and in the test with A549 was above 50 µM throughout. For the same compound, in the test listed under Homo sapiens, the inhibition was 51%.

On to `O=C1[C@@H]2C[C@@]34O[C@@H](c5nc6ccccc6c(=O)n52)N1CN1[C@@H]3N(C(=O)C12CC2)c1ccccc14`, for which the IC50 in the test on A2780 is above 50 µM; in the test with A549, above 50 µM; in test [1] it was 12 µM. Besides, the inhibition in the test filed under Homo sapiens was determined as 83%.

As to `O=C1N[C@H]2O[C@@]3(C[C@@H]1n1c2nc2ccccc2c1=O)c1ccccc1N1C(=O)C2(CC2)N[C@H]13`, the IC50 in the test with A2780 and in the test on A549 was above 50 µM each time. Besides, the inhibition in the test filed under Homo sapiens was found to be 47%.
